A word on the IC50: it is the concentration at which inhibition is half-maximal.

Drawing on ChEMBL document CHEMBL1140462, “Convenient synthesis of indeno[1,2-c]isoquinolines as constrained forms of 3-arylisoquinolines and docking study of a topoisomerase I inhibitor into DNA-topoisomerase I complex” (Bioorg Med Chem Lett, 2007), this text covers IC50 and Activity for 22 molecules.

One assay relates to A549. In words: Cytotoxicity against human A549 cells by SRB assay. Format: functional, cell-based. The procedure, abridged:
(§1)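 Panel of four human tumour lines: A549 (lung), SKOV-3 (ovarian), SK-MEL-2 (melanoma) and HCT 15 (colon). Each was exposed to compound in vitro, and cytotoxicity was read out by sulforhodamine B (SRB) staining.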

In a further assay the test system is SK-MEL-2. As to the kind of experiment: Cytotoxicity against human SK-MEL-2 cells by SRB assay. Format: functional, cell-based. The procedure, abridged: as §1
Assay [1] in a line: Cytotoxicity against human OV3 cells by SRB assay. Format: functional, cell-based. In short, it runs like this: as §1
(The SRB assay estimates cell density from bound dye.)

The subject of the next assay is HCT-15. As to the kind of experiment: Cytotoxicity against human HCT15 cells by SRB assay. The assay is classed as functional, cell-based. The procedure, abridged:
as §1

Assay [2] has as its target T1, DNA topoisomerase 1 (Homo sapiens) (UniProt P11387).
T1 sequence (whole entry): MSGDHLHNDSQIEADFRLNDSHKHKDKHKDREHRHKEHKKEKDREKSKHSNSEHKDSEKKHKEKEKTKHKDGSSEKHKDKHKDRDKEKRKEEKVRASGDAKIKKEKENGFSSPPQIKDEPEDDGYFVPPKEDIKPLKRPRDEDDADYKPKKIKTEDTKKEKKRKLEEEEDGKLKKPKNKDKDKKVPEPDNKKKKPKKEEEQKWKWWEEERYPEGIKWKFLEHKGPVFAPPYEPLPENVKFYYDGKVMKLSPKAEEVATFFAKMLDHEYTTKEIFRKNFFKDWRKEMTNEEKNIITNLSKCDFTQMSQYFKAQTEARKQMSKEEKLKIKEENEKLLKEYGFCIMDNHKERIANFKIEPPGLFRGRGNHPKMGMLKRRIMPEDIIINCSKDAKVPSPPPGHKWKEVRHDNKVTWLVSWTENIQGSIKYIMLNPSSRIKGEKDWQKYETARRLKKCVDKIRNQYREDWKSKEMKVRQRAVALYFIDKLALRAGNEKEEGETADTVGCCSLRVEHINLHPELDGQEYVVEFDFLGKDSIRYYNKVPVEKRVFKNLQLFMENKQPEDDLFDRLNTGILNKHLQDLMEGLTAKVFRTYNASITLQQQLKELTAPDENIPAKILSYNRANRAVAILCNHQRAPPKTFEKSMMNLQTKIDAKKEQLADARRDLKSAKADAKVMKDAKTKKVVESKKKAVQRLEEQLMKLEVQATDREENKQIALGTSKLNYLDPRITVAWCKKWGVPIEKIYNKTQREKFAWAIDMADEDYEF
As to the kind of experiment: Inhibition of topoisomerase 1 by supercoiled DNA unwinding method relative to camptothecin. Format: functional.

The source made the active and inactive calls. The calls are words filed in the database; no cut-off is given here.

On to `CCCCOC1c2ccccc2-c2c1c1cc(C)ccc1c(=O)n2C` (stereo not drawn), for which the IC50 in the assay on A549 was 110 µM; with SK-MEL-2 it was 20.9 µM; in assay [1], 30.5 µM; in the assay on HCT-15 it was 10.2 µM.
As for `CCCOC1c2ccccc2-c2c1c1cc(C)ccc1c(=O)n2C` (stereo not drawn), the half-maximal inhibitory concentration (IC50) in the assay on A549 is 40.6 µM; in the assay with SK-MEL-2 it was 80.3 µM; in assay [1] it was 70.7 µM; in the assay on HCT-15 it was 10.9 µM.
The corresponding values for `CCOC1c2ccccc2-c2c1c1cc(C)ccc1c(=O)n2Cc1ccc(OC)cc1` (stereo not drawn) are 6.71 µM, 3.6 µM, 5.89 µM and 1.93 µM.
The corresponding values for `CCOC1c2ccccc2-c2c1c1cc(C)ccc1c(=O)n2C` (stereo not drawn) are 90 µM, 40.9 µM, 70.9 µM and 20.6 µM.
Turning to `COc1ccc(Cn2c3c(c4cc(C)ccc4c2=O)C(OC(C)C)c2ccccc2-3)cc1` (stereo not drawn), the IC50 was found to be 6.22 µM in the assay with A549, 2.43 µM in the assay on SK-MEL-2, 1.21 µM in assay [1] and 0.91 µM in the assay with HCT-15. Further, in assay [2], the result was Active.
For `Cc1ccc2c(=O)n(C)c3c(c2c1)Cc1ccccc1-3`, the concentration for half-maximal inhibition (IC50) with A549 was determined as 130 µM; in the assay with SK-MEL-2, 80.3 µM; in assay [1] it was 261 µM; with HCT-15 it was 20.1 µM.
The corresponding values for `COc1ccc(Cn2c3c(c4cc(C)ccc4c2=O)C(OC)c2ccccc2-3)cc1` (stereo not drawn) are 10.2 µM, 15.2 µM, 1.36 µM and 1.11 µM.
The matching figures for `CCCCOC1c2ccccc2-c2c1c1cc(C)ccc1c(=O)n2Cc1ccc(OC)cc1` (stereo not drawn): 3.24 µM, 3.37 µM, 2.01 µM and 4.4 µM.
The matching figures for `Cc1ccc2c(=O)n(C)c3c(c2c1)C(=O)c1ccccc1-3`: 20.1 µM, 17.1 µM, 16.3 µM and 14.3 µM.
Regarding `CCCOC1c2ccccc2-c2c1c1cc(C)ccc1c(=O)n2Cc1ccc(OC)cc1` (stereo not drawn), the IC50 amounted to 3.45 µM in the assay on A549, 6.26 µM in the assay with SK-MEL-2, 5.76 µM in assay [1] and 1.42 µM in the assay with HCT-15. Also, the result in assay [2] was Active.
The molecule `COc1cccc2c1C(=O)c1c(O)c3c(c(O)c1C2=O)C[C@@](O)(C(=O)CO)C[C@@H]3O[C@H]1C[C@H](N)[C@H](O)[C@H](C)O1` (stereo in doubt) [DOXORUBICIN] yielded a 50% inhibitory concentration (IC50) in assay [1] of 1.17 µM.
For the molecule `Cn1c2c(c3ccccc3c1=O)C(=O)c1ccccc1-2`, the IC50 was 23.5 µM in the assay with A549, 90.2 µM in the assay on SK-MEL-2, 81 µM in assay [1] and 30.6 µM in the assay on HCT-15.
As for `CCCCCOC1c2ccccc2-c2c1c1cc(C)ccc1c(=O)n2C` (stereo not drawn), the half-inhibitory concentration (IC50) came to 16.2 µM with A549, 26.5 µM in the assay with SK-MEL-2, 13.3 µM in assay [1] and 22 µM in the assay on HCT-15.
As to `COc1ccc(Cn2c3c(c4cc(C)ccc4c2=O)C(O)c2ccccc2-3)cc1` (stereo not drawn), the IC50 in the assay on A549 was 100 µM; with SK-MEL-2 it was 181 µM; in assay [1] it was 71 µM; with HCT-15 it was 20.2 µM.
For `CCCCCOC1c2ccccc2-c2c1c1cc(C)ccc1c(=O)n2Cc1ccc(OC)cc1` (stereo not drawn), the IC50 with A549 turned out to be 11.2 µM; in the assay on SK-MEL-2, 11.2 µM; in assay [1] it was 5.7 µM; in the assay on HCT-15, 5.59 µM.
`Cn1c2c(c3ccccc3c1=O)Cc1ccccc1-2`: the IC50 in the assay with A549 came to 30.1 µM; in the assay on SK-MEL-2 it was 130 µM; in assay [1], 30.6 µM; in the assay with HCT-15, 20.5 µM.
As to `CC[C@@]1(O)C(=O)OCc2c1cc1n(c2=O)Cc2cc3ccccc3nc2-1` [CAMPTOTHECIN], the concentration for half-maximal inhibition (IC50) with A549 turned out to be 0.067 µM; with SK-MEL-2 it was 0.075 µM; in assay [1] it was 0.024 µM; in the assay on HCT-15, 0.08 µM. Moreover, the result in assay [2] was Active.
For the molecule `COc1ccc(Cn2c3c(c4cc(C)ccc4c2=O)Cc2ccccc2-3)cc1`, the IC50 in the assay with A549 was 51 µM; in the assay on SK-MEL-2, 31.9 µM; in assay [1], 23.2 µM; in the assay with HCT-15, 8.9 µM.
Consider `COc1ccc(Cn2c3c(c4cc(C)ccc4c2=O)C(OCC(C)C)c2ccccc2-3)cc1` (stereo not drawn), for which the IC50 in the assay on A549 worked out at 1.87 µM; with SK-MEL-2, 2.07 µM; in assay [1] it was 1.63 µM. Besides, the outcome in assay [2] was Active.
Consider `COC1c2ccccc2-c2c1c1cc(C)ccc1c(=O)n2C` (stereo not drawn), for which the concentration for half-maximal inhibition (IC50) in the assay on A549 came out at 130 µM; in the assay with SK-MEL-2, 70.3 µM; in assay [1] it was 60.1 µM; in the assay with HCT-15 it was 20.9 µM.
The matching figures for `Cc1ccc2c(=O)n(C)c3c(c2c1)C(OCC(C)C)c1ccccc1-3` (stereo not drawn): 28.2 µM, 10.5 µM, 38.4 µM and 27.4 µM.
In the case of `COc1ccc(Cn2c3c(c4cc(C)ccc4c2=O)C(=O)c2ccccc2-3)cc1`, the 50% inhibitory concentration (IC50) in the assay with A549 came to 155 µM; in the assay on SK-MEL-2, 158 µM; in assay [1] it was 102 µM; in the assay with HCT-15 it was 171 µM.
